Screening results: PubChem, several laboratories
This is one part of a sample in which hits are shown more often than they occur.
Dynein cargo inh – blocks dynein driven cargo transport along microtubules; 3617.4 mouse cells, GR-EGFP nuclear translocation imaging; test concentration mostly 20 µM; stimulated with dexamethasone, 1 µM; active compounds read low; z-score, hits read low; 220,000 compounds, 0.47% hits;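 active = plate z-score of nuclear minus cytoplasmic receptor signal below a set negative limit, without overly bright fluorescence or cell loss, cut at about -3.5 in these data, passing the limit was not always enough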;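 note: z-score of nuclear minus cytoplasmic ring GR-EGFP intensity difference per well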
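Buffer or medium – tet-free medium with charcoal-stripped serum · Signal – automated 10x imaging of fixed Hoechst-stained cells · Also added – dexamethasone agonist, 1.0 µM final, for 30 min · Incubation – induction 48 h, compound 1 h, agonist 30 min · Read-out – GR-EGFP nuclear translocation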
UPR CHOP act – activators of apoptotic arm of unfolded protein response (CHOP) | activation, % at 10 µM | 330,000 compounds, 0.34% hits | CHO-CHOP luciferase reporter, UPR activation, luminescence; percent of tunicamycin response over DMSO baseline | AID 449763;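 active = at 10 µM dose, activation of 40% or more, normalized to positive control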;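 note: 100% = tunicamycin at 10 µg/mL and 0% = DMSO alone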
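assay system = CHO CHOP reporter cells | amount = 500 CHO-CHOP cells per well | buffer or medium = F12 with 10% FBS | incubation = 16-18 h cell attachment, then 6 h compound exposure, 37 °C | detection = luminescence read with Steady-Glo | read-out = percent activation relative to tunicamycin control | controls = tunicamycin high control, DMSO low control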
p-CIP stab down – lowers stability of the mouse p/CIP coactivator protein. F442A p/CIP-EGFP cells, EGFP fluorescence, 16 h. 290,000 compounds, 0.01% hits. Q05BA5. decrease of EGFP signal, % at 10 µM;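 active = EGFP signal decrease of at least 30% at 10 µM or well 3 SD below plate mean, unless failing retest; inactive = the rest, including hits failing retest or dose response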
Target sequence (Q05BA5 1-1403): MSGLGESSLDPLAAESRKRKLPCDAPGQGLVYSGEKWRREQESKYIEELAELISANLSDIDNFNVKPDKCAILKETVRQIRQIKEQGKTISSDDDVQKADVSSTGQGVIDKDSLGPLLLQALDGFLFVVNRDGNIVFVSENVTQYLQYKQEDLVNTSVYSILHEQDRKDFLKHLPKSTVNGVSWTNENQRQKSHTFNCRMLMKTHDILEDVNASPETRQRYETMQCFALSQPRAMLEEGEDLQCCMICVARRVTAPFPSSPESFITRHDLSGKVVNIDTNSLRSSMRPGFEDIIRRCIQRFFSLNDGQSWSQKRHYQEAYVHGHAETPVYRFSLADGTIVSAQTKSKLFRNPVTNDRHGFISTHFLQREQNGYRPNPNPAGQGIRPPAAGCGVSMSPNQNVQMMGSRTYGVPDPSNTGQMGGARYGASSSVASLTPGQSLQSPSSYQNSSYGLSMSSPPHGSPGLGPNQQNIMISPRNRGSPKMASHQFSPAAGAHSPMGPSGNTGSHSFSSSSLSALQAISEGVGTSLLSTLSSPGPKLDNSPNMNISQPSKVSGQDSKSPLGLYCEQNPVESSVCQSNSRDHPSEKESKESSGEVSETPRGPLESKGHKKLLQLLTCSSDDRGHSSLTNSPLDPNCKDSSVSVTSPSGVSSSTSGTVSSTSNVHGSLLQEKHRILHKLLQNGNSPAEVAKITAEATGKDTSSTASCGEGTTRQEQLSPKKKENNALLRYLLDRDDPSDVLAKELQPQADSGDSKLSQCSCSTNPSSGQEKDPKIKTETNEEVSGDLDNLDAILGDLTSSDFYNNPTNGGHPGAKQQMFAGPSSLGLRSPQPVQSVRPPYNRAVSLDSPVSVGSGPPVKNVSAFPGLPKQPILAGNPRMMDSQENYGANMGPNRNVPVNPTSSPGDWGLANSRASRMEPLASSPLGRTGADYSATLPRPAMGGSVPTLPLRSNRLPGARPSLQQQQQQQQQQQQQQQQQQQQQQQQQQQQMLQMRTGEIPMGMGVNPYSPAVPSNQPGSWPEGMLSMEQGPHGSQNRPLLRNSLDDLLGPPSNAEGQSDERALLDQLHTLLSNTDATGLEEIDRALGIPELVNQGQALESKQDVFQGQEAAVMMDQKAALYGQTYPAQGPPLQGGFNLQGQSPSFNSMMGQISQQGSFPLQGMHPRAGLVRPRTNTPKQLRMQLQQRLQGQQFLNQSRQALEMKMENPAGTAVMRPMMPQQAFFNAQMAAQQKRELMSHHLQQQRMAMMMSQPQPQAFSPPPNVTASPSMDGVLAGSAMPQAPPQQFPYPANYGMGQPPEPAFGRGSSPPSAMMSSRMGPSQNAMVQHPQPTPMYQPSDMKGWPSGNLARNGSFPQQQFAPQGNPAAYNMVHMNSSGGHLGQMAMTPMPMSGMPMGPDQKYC
B2AR ag – activates human beta-2 adrenergic receptor causing internalization | P07550 | Am2.2-beta2AR cells, FAP receptor internalization, flow cytometry | response, % (no concentration beside the values) | 340,000 compounds, 0.43% hits | AID 504454;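 active = response above a set limit, near 3 SD of response in nonfluorescent compounds, cut at about 42% in these data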
UPR XBP1 act – activators of adaptive arm of unfolded protein response (XBP1) | activation, % at 20 µM | AID 463104 | 330,000 compounds, 0.33% hits | CHO-XBP1 luciferase reporter, IRE1-XBP1 UPR activation, luminescence; percent of tunicamycin response, DMSO as zero;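 active = versus positive control, 20 µM dose yields 30% or more activation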;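 note: 100% = tunicamycin at 10 µg/mL and 0% = DMSO only wells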
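assay system = CHO-XBP1 luciferase reporter cells | amount = 1000 cells/well | buffer or medium = F12 plus 10% FBS | compound dosing = single point, 20 µM final compound, 1% DMSO | incubation = 16-18 h cell attachment at 37 °C, then 6 h compound exposure | detection = Steady-Glo luminescence read | controls = tunicamycin 10 µg/mL and vehicle-only wells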
CHOP inhibitor – inhibitors of CHOP induction in ER stress response; CHO-K1 CHOP-promoter luciferase, tunicamycin-induced, 15-18 h; inhibition, % at 10 µM; 220,000 compounds, 3.8% hits;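 active = compounds that reduced the stress-induced luciferase reporter signal by more than about 70% of percent inhibition, limit read from the data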;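 note: 0% = tunicamycin plus vehicle and 100% = wells without tunicamycin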
An asterisk follows results filed as active; i = inactive; / = no result shown.

SMILES | Dynein cargo inh | UPR CHOP act | p-CIP stab down | B2AR ag | UPR XBP1 act | CHOP inhibitor
Cc1ncc([N+](=O)[O-])n1S(=O)(=O)c1cc(Br)ccc1Br | / | 0 | -13 | 4 | 1 | /
COc1cccc(NC(=O)c2cc(-c3cccnc3)nc3c(Cl)cccc23)c1 | 1.4 | 3 | 4 | 5 | -2 | 55
COc1ccc2cc3c(N)nn(C(=O)c4ccccc4Cl)c3nc2c1 | -0.33 | -4 | -6 | 1 | -1 | 77*
Cc1cccc(C)c1NC(=O)CSc1nc(-c2ccco2)cc(C(F)(F)F)n1 | 0.15 | 2 | -26 | -8 | -2 | 85*
CC1=CN2C(=N)/C(=C/c3ccc(Sc4ccc(Cl)cc4)o3)C(=O)N=C2S1 | 0.23 | 6 | -11 | -17 | 0 | 77*
COc1ccc2cc3c(N)nn(C(=O)Cc4c[nH]c5ccccc45)c3nc2c1 | -0.84 | -4 | 6 | 16 | -3 | 79*
N#CC1=C(N)Nc2nc3ccccc3n2C1c1ccc(Cl)cc1 (stereo unspecified) | -0.59 | 2 | 6 | -24 | -3 | 90*
Cc1cccn2c(=O)c3cc(C(=O)NC4CCCC4)c(=N)n(Cc4ccc(F)cc4)c3nc12 | / | 1 | -5 | 103* | 0 | /
COCC(=O)NC1CCN(CC(=O)Nc2ccc(OC)cc2[N+](=O)[O-])CC1 | 0.32 | -1 | -4 | -5 | 0 | -44
CCOC(=O)c1c(S(=O)(=O)Nc2ccc(C)cn2)c(C)n(C)c1C | / | 0 | -27 | -7 | -5 | /
Cc1oc2cc(OC(=O)c3ccco3)ccc2c(=O)c1-c1nc2ccccc2n1C | -0.077 | 1 | -7 | -4 | 4 | 32
COC(=O)c1cc(NC(=O)Nc2cccc(Cl)c2)ccc1Cl | 0.3 | 9 | 3 | 0 | 5 | 95*
CSC1=N/C(=C\c2ccc(C)cc2)C(=O)S1 | -0.5 | -2 | -8 | -3 | 1 | 68
CCCC(=O)Nc1ccccc1-c1nnn(CC(=O)Nc2ccc(OCC)cc2)n1 | 0.95 | -1 | -28 | -1 | -2 | 80*
Cc1cc(C)nc(Nc2n[nH]c(COc3ccc(Cl)cc3)n2)n1 | -0.37 | -1 | -3 | 3 | -1 | 93*
CCN(CC)CCCNC(=O)c1ccc(CS(=O)(=O)c2ccccc2OC)o1 | / | 0 | -8 | 2 | -1 | /
Cc1cc([N+](=O)[O-])nn1CC(=O)N1c2ccccc2CC1C (stereo unspecified) | -0.18 | 0 | -12 | -3 | -3 | 14
Cc1ccsc1/C=C1\CCc2ccccc2C1=O | -1.1 | -5 | -7 | 6 | -4 | 77*
O=C(/C=C/c1ccco1)NC(=S)Nc1ccc(N2CCOCC2)c(Cl)c1 | 0.26 | -2 | 2 | -10 | 6 | 75*
Cc1ccc(-n2nc3c([n+]2[O-])CCc2c-3no[n+]2[O-])cc1 | 0.6 | -1 | 12 | -13 | -6 | 90*
Cc1nn(Cc2ccc(Cl)cc2)c(=O)n1N(C)c1ncc(C(F)(F)F)cc1Cl | -0.014 | 1 | 0 | 1 | 0 | 81*
COc1ccc(-c2cc(C(=O)Nc3ccc(S(=O)(=O)Nc4onc(C)c4C)cc3)c3ccccc3n2)cc1 | 0.43 | 1 | -11 | -2 | -3 | 17
Fc1ccc(Cn2ccc(-c3cnc(-c4ccccc4)s3)n2)cc1 | 1.3 | 5 | -4 | 7 | 1 | 80*
CCCCCc1c(C)nc(N2CCc3ccccc3C2)[nH]c1=O | -0.58 | / | -1 | -4 | / | 44
CC(=O)N1CCN(S(=O)(=O)c2cccc(C(=O)N(C)Cc3ccc(C)o3)c2)CC1 | / | 3 | / | -5 | 0 | /
SMILES | Dynein cargo inh | UPR CHOP act | p-CIP stab down | B2AR ag | UPR XBP1 act | CHOP inhibitor
O=c1[nH]c(C2C3CC4CC(C3)CC2C4)nc2ccccc12 (stereo unspecified) | 0.57 | -1 | 8 | -4 | -1 | 73*
Cn1nc(C(=O)NNC(=O)c2cccc(Cl)c2)ccc1=O | / | 0 | / | 2 | -2 | /
Cc1ccc([N+](=O)[O-])cc1S(=O)(=O)Nc1cccc(S(=O)(=O)NC2=NCCC2)c1 | / | 1 | / | 7 | -2 | /
CCn1c(SCC(=O)Nc2sc3c(c2C#N)CCC(C(C)(C)C)C3)nnc1-c1ccco1 (stereo unspecified) | 1.2 | 0 | -6 | -8 | -2 | 78*
CCCCn1nc(C(=O)N2CCN(S(=O)(=O)c3ccccc3)CC2)c2ccccc2c1=O | / | 0 | / | 8 | -1 | /
CNC(=O)/C(=C\c1ccc([N+](=O)[O-])cc1)NC(C)=O | -0.54 | -1 | -12 | 2 | -1 | -10
Cc1ccc(C(=O)N2N=C(c3ccccc3O)CC2c2ccccc2)cc1 (stereo unspecified) | / | 0 | -12 | -9 | 1 | /
CCOc1ccccc1CNC(=O)Cn1ccc2cc(S(=O)(=O)N3CCCC3)ccc21 | / | 2 | -11 | -9 | -5 | /
Cn1c(-c2cccc([N+](=O)[O-])c2)cnc1NCc1cccc(F)c1 | / | 1 | -2 | 1 | -1 | /
Cc1ccc2[nH]c(=O)cc(C(=O)OCC(=O)c3ccccc3)c2c1 | 1.6 | 11 | -6 | -10 | -2 | -19
CC(C)(C)C(=O)Nc1sc2c(c1-c1nc3ccccc3[nH]1)CCCC2 | -0.26 | 1 | -2 | 7 | 1 | 83*
CN(CCOc1ccccc1)C(=O)C1CCC(=O)N(CCc2ccc(Cl)cc2)C1 (stereo unspecified) | / | 2 | -13 | -16 | -5 | /
O=C(OC(c1ccc(NS(=O)(=O)c2ccccc2)cc1)(C(F)(F)F)C(F)(F)F)c1ccccc1 | 0.087 | 2 | -19 | -45 | 3 | 92*
COc1ccc(/C=N/N=C2\CC3CCC2(C)C3(C)C)cc1O (stereo unspecified) | -0.84 | 2 | 1 | 5 | 2 | 24
COCCN(CCOC)c1nc(-c2ccc(C)cc2)nc2ccccc12 | / | 3 | -11 | 1 | -1 | /
COc1ccccc1-c1nnc(NC(C)=O)s1 | 2.1 | 2 | 13 | -8 | 0 | -17
Cc1nn(-c2ccccc2)c(Cl)c1C(=O)N1CCN(c2ncnc3c2cnn3-c2ccccc2)CC1 | -1 | -5 | 1 | 35 | -12 | 92*
c1ccc(Oc2cc(-c3ccccc3)nc(-c3ccccc3)n2)cc1 | -0.05 | 2 | 10 | 6 | -1 | 6
CCCc1nnc2n1N=C(c1ccc(-c3cc(Cl)ccc3Cl)o1)CS2 | -0.48 | / | -8 | / | / | 15
CC1CCN(S(=O)(=O)c2cccc(C(=O)Nc3ccccc3)c2)CC1 | 1.4 | -2 | -12 | -13 | -2 | 1
Cc1nn(-c2ccccc2)c(Cl)c1C(=O)Nc1nnc(C2CCCC2)s1 | 1 | 1 | -9 | -3 | -4 | 80*
